Reference: ChEMBL document CHEMBL4765269, “Design, synthesis and evaluation of phenylthiazole and phenylthiophene pyrimidindiamine derivatives targeting the bacterial membrane” (Eur J Med Chem, 2020)
≈ marks a conversion by molar mass, not a printed value. Calls of active or inactive are those of the source. The calls are words filed in the database; no cut-off is given here. Where a SMILES comes first, the peptide text is derived from it. Bridges are numbered along the chain shown (N, C = ends). [ ]: non-standard residue; d: D form. The star is where a group is joined. X1 = CC[C@H](C)CCCCC(=O)*; Dab = NCC[C@H](N)C(=O)O

How the values were obtained:
[1] = tested on: Staphylococcus aureus; assay: Antibacterial activity against Staphylococcus aureus ATCC 29213 assessed as inhibition of growth measured after 24 hrs by CLSI based broth microdilution method; assay type: functional
[2] = tested on: Escherichia coli; assay: Antibacterial activity against Escherichia coli ATCC 25922 assessed as inhibition of growth measured after 24 hrs by CLSI based broth microdilution method; assay type: functional
[3] = tested on: Staphylococcus aureus; assay: Antibacterial activity against Staphylococcus aureus ATCC 29213 infected in mouse C57BL/6 bacterimia model assessed as reduction in number of viable pathogens in peritoneal cavity at 24 mg/kg, ip treated 1 hr after infection measured after 24 hrs; assay type: functional, organism-based
Method in brief: (§1)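 Male C57BL/6 mice (20 ± 2 g, 7 per group) got an ip injection of 200 µL mid-log S. aureus in sterile saline (about 10^9 CFU per 20 g). Compound was given ip 1 h later. Controls were 0.9% saline and polymyxin B 12 mg/kg. After 24 h, peritoneal lavage (2 mL PBS) was serially diluted 10-fold onto TSA and incubated 18-24 h at 37 °C. CFU were counted.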

[4] = tested on: Escherichia coli; assay: Induction of morphological changes in Escherichia coli ATCC 25922 assessed as deformed, pitted and shriveled surface at MIC incubated for 12 hrs by scanning electron microscopy; assay type: functional, organism-based
Method in brief: (§2)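 Cells treated with 1× MIC compound or PBS, then washed three times in PBS. Pellets were fixed in 2.5% glutaraldehyde for 2 h, dehydrated through an ethanol series, critical-point dried and gold-coated. Imaging was by SEM at 3 kV.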

[5] = tested on: Staphylococcus aureus; assay: Antibacterial activity against Staphylococcus aureus ATCC 29213 infected in mouse C57BL/6 bacterimia model assessed as reduction in number of viable pathogens in peritoneal cavity at 12 mg/kg, ip treated 1 hr after infection measured after 24 hrs; assay type: functional, organism-based; method in brief: as §1
[6] = tested on: Cell membrane; assay: Induction of membrane disruption in Staphylococcus aureus ATCC 29213 at 1 to 4 x MIC measured within 20 min by Ethidium bromide based fluorescence assay; assay type: functional, subcellular
Method in brief: (§3)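 Log-phase cells washed and resuspended in PBS at about 10^8 CFU/mL. Ethidium bromide ([…], stated as final) and compound at various concentrations were added. Fluorescence (ex 540, em 590 nm) was read every 20 min for 80 min against a solvent control.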

[7] = tested on: Escherichia coli; assay: Antibacterial activity against Escherichia coli ATCC 25922 assessed as bacterial growth inhibition at 0.5 times of MIC concentration measured at logarithmic phase 6 th hr of bacterial cycle; assay type: functional, organism-based; settings: time 24.0 hrs
Method in brief: (§4)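 Bacteria grown in Mueller Hinton broth with compound at several MIC multiples, shaken at 220 rpm and 37 °C for 24 h. Growth was recorded every 2 h over the 24 h. The solvent control was 1% DMSO under the same conditions.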

[8] = tested on: Escherichia coli; assay: Induction of morphological changes in Escherichia coli ATCC 25922 assessed as damaged cells at MIC incubated for 12 hrs by Transmission electron microscopy; assay type: functional, organism-based
Method in brief: (§5)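 Cells treated with 1× MIC compound or PBS, then washed three times in PBS. Pellets were fixed in 2.5% glutaraldehyde and then 1% osmium tetroxide, 2 h each, and examined by TEM.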

[9] = tested on: Cell membrane; assay: Induction of membrane depolarization in Escherichia coli ATCC 25922 assessed as increased the fluorescence intensity at 1 to 2 times of MIC incubated for 80 min by [DiSC3(5)] probe based fluorescence assay; assay type: functional, subcellular
Method in brief: (§6)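 Log-phase cells at 10^7 CFU/mL in PBS with 0.4 µM DiSC3(5) and 0.1 M KCl, kept in the dark. […] Fluorescence (ex 622, em 670 nm) was recorded continuously for 80 min.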

[10] = Toxicity in rabbit red blood cells assessed as hemolysis at 3 to 22.5 ug/ml incubated for 1 hr relative to control; assay type: cell-based, Oryctolagus cuniculus, Erythrocyte; settings: at 3 to 22.5 µg/mL, dose 3-22.5 µg/ml, read-out: Activity
Method in brief: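 Washed rabbit erythrocytes at 2% in PBS were mixed with compound at final 3 to 22.5 µg/mL for 1 h at room temperature. After centrifugation at 1500 rpm for 10 min, supernatant absorbance was read at 450 nm. Hemolysis % = (A − A_PBS)/(A_Triton − A_PBS) × 100, with 0.5% Triton X-100 as the positive control. Run in triplicate.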

[11] = tested on: Cell membrane; assay: Induction of cell membrane damage in Escherichia coli ATCC 25922 assessed as fluorescence emission at MIC after 1 hr by propidium iodide staining based transmission electron microscopy (reference value: 4.34%); assay type: functional, subcellular; settings: in the assay text read “flow cytometry” for “transmission electron microscopy”
Method in brief: (§7)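 Log-phase bacteria diluted in PBS to about 10^9 CFU/mL and exposed to 1× MIC compound at 37 °C for 1 h. Cells were washed and stained with 60 µM propidium iodide in the dark for 15 min, then read at once by flow cytometry. The percentage of PI-stained cells was reported against an untreated control.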

[12] = tested on: Staphylococcus aureus; assay: Induction of morphological changes in Staphylococcus aureus ATCC 29213 assessed as damaged cells at MIC incubated for 12 hrs by Transmission electron microscopy; assay type: functional, organism-based; method in brief: as §5
[13] = tested on: Staphylococcus aureus; assay: Antibacterial activity against Staphylococcus aureus ATCC 29213 assessed as bacterial growth inhibition at 0.5 times of MIC concentration measured at logarithmic phase 6 th hr of bacterial cycle; assay type: functional, organism-based; settings: time 24.0 hrs; method in brief: as §4
[14] = tested on: Cell membrane; assay: Induction of membrane depolarization in Staphylococcus aureus ATCC 29213 assessed as increased the fluorescence intensity at 1 to 2 times of MIC incubated for 80 min by [DiSC3(5)] probe based fluorescence assay; assay type: functional, subcellular; method in brief: as §6
[15] = tested on: Staphylococcus aureus; assay: Induction of morphological changes in Staphylococcus aureus ATCC 29213 assessed as deformed, pitted and shriveled surface at MIC incubated for 12 hrs by scanning electron microscopy; assay type: functional, organism-based; method in brief: as §2
[16] = tested on: Escherichia coli; assay: Antibacterial activity against Escherichia coli ATCC 25922 assessed as bacterial growth inhibition at 1 to 2 times of MIC concentration measured at logarithmic phase 6 th hr of bacterial cycle; assay type: functional; settings: time 6 hrs; method in brief: as §4
[17] = tested on: Cell membrane; assay: Induction of cell membrane damage in Staphylococcus aureus ATCC 29213 assessed as fluorescence emission at MIC after 1 hr by propidium iodide staining based transmission electron microscopy (Rvb= 1.53%); assay type: functional, subcellular; settings: in the assay text read “flow cytometry” for “transmission electron microscopy”; method in brief: as §7
[18] = tested on: Cell membrane; assay: Induction of membrane disruption in Escherichia coli ATCC 25922 at 1 to 4 x MIC measured within 20 min by Ethidium bromide based fluorescence assay; assay type: functional, subcellular; method in brief: as §3
[19] = tested on: Staphylococcus aureus; assay: Antibacterial activity against Staphylococcus aureus ATCC 29213 assessed as bacterial growth inhibition at 1 to 2 times of MIC concentration measured at logarithmic phase 6 th hr of bacterial cycle; assay type: functional; settings: time 6 hrs; method in brief: as §4

SMILES	MIC [1] [µg/mL]	MIC [2] [µg/mL]	also measured
CC(C)CNc1nccc(NCc2ccc(-c3ccccc3)s2)n1	8 (≈ 23.6 µM)	8 (≈ 23.6 µM)	
CCCNc1nccc(NCc2ccc(-c3ccccc3)s2)n1	16 (≈ 49.3 µM)	8 (≈ 24.7 µM)	
CCCN(CCC)c1nccc(NCc2ccc(-c3ccccc3)s2)n1	> 32	8 (≈ 21.8 µM)	
CC(C)CNc1nccc(NCc2ccc(-c3ccc(Cl)cc3)s2)n1	8 (≈ 21.5 µM)	8 (≈ 21.5 µM)	
CC(C)CNc1nccc(NCc2ccc(-c3ccccc3Br)s2)n1	8 (≈ 19.2 µM)	4 (≈ 9.58 µM)	
CC(C)Nc1nccc(NCc2ccc(-c3ccccc3)s2)n1	> 32	> 32	
CC(C)CNc1nccc(NCc2ccc(-c3ccc(C(C)(C)C)cc3)s2)n1	8 (≈ 20.3 µM)	2 (≈ 5.07 µM)	
c1ccc(-c2ccc(CNc3ccnc(N4CCNCC4)n3)s2)cc1	> 32	> 32	
O=C(N[C@H](CO)[C@H](O)c1ccc([N+](=O)[O-])cc1)C(Cl)Cl [CHLORAMPHENICOL]	8 (≈ 24.8 µM)	8 (≈ 24.8 µM)	
CN[C@H](CC(C)C)C(=O)N[C@H]1C(=O)N[C@@H](CC(N)=O)C(=O)N[C@H]2C(=O)N[C@H]3C(=O)N[C@H](C(=O)N[C@H](C(=O)O)c4cc(O)cc(O)c4-c4cc3ccc4O)[C@H](O)c3ccc(c(Cl)c3)Oc3cc2cc(c3O[C@@H]2O[C@H](CO)[C@@H](O)[C@H](O)[C@H]2O[C@H]2C[C@](C)(N)[C@H](O)[C@H](C)O2)Oc2ccc(cc2Cl)[C@H]1O [VANCOMYCIN]		1 (≈ 0.69 µM)	
COc1ccc(-c2ccc(CNc3ccnc(NCC(C)C)n3)s2)cc1	4 (≈ 10.9 µM)	4 (≈ 10.9 µM)	
CC(C)CNc1nccc(NCc2csc(-c3ccccc3)n2)n1	> 32	> 32	
CCCCN(CCCC)c1nccc(NCc2ccc(-c3ccccc3)s2)n1	> 32	> 32	
c1ccc(-c2ccc(CNc3ccnc(N4CCOCC4)n3)s2)cc1	> 32	> 32	
CC(C)CNc1nccc(NCc2ccc(-c3ccc(OCc4ccccc4)cc3)s2)n1	8 (≈ 18 µM)	8 (≈ 18 µM)	
CCCCNc1nccc(NCc2ccc(-c3ccccc3)s2)n1	4 (≈ 11.8 µM)	> 32	
CCNc1nccc(NCc2ccc(-c3ccccc3)s2)n1	> 32	16 (≈ 51.5 µM)	
CC(C)CN(CC(C)C)c1nccc(NCc2ccc(-c3ccccc3)s2)n1	> 32	> 32	
CC[C@H](C)CCCCC(=O)N[C@@H](CCN)C(=O)N[C@H](C(=O)N[C@@H](CCN)C(=O)N[C@H]1CCNC(=O)[C@H]([C@@H](C)O)NC(=O)[C@H](CCN)NC(=O)[C@H](CCN)NC(=O)[C@H](CC(C)C)NC(=O)[C@@H](Cc2ccccc2)NC(=O)[C@H](CCN)NC1=O)[C@@H](C)O (X1-[Dab]T[Dab][Dab][Dab][dF]L[Dab][Dab]T; lactam 4-C)	512 (≈ 425 µM)	32 (≈ 26.6 µM)	
Clc1nccc(NCc2csc(-c3ccccc3)n2)n1	> 32	> 32	
CC(C)CNc1nccc(NCc2ccc(-c3cccc(Br)c3)s2)n1	3 (≈ 7.19 µM)	2 (≈ 4.79 µM)	Activity [3]: Active; Activity [4]: Active; Activity [5]: Active; Activity [6]: Active; Activity [7]: Active; Activity [8]: Active; Activity [9]: Active; hemolysis at 1 h [10]: < 20%; Activity [11]: 77.2%; Activity [12]: Active; Activity [13]: Active; Activity [14]: Active; Activity [15]: Active; inhibition (INH) [16]: 100%; Activity [17]: 58.5%; Activity [18]: Active; inhibition (INH) [19]: 100%
CC(C)CNc1nccc(NCc2ccc(-c3ccc(F)cc3)s2)n1	8 (≈ 22.4 µM)	> 32	
CC(C)CNc1nccc(NCc2ccc(-c3ccc(Br)cc3)s2)n1	4 (≈ 9.58 µM)	2 (≈ 4.79 µM)	
c1ccc(-c2ccc(CNc3ccnc(N4CCCC4)n3)s2)cc1	8 (≈ 23.8 µM)	8 (≈ 23.8 µM)	
